Source: ChEMBL document CHEMBL3272228, “Antimalarial activity of some novel derivatives of 2,4-diamino-5(p-chlorophenyl)-6-ethylpyrimidine (pyrimethamine)” (J Med Chem, 1976)
The source made the active and inactive calls. The rule behind the calls is not given here.

Legend:
Plasmodium berghei [1] = assay: Antimalarial activity against Plasmodium berghei KBG13 infected in mouse assessed as increase in host mean survival time at minimum dose; format: functional
In short: (§1)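 Mice infected with Plasmodium berghei strain KBG 13. Five mice per dose group, with doses up to 640 mg/kg. Read-out is the increase in mean survival time in days, with cured/treated counts recorded. The minimum active dose is the lowest dose showing activity, and survival gain is also reported at that dose.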

Plasmodium berghei [2] = assay: Antimalarial activity against Plasmodium berghei KBG13 infected in mouse assessed as minimum dose required for activity; format: functional; conditions: for minimal effective dose: read-out: MED
In short: (§2)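 P. berghei strain KBG 13 in mice, groups of five treated, doses up to 640 mg/kg. Scored as increase in mean survival time in days over controls and as cured/treated. Reported values are the lowest dose giving any cure and the lowest dose showing activity.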

Plasmodium berghei [3] = assay: Antimalarial activity against Plasmodium berghei KBG13 infected in mouse assessed as minimum dose required for disease cures; format: functional; in short: as §2
Mus musculus [4] = assay: Toxicity in mouse infected with Plasmodium berghei KBG13 assessed as animal death at 640 mg/kg; format: organism-based; parameters: dose 640 mg/kg; conditions: in vivo
Plasmodium berghei [5] = assay: Antimalarial activity against Plasmodium berghei KBG13 infected in mouse assessed as increase in host mean survival time at 640 mg/kg; format: functional; in short: as §1
Mus musculus [6] = species: Mus musculus; assay: Toxicity in mouse infected with Plasmodium berghei KBG13 assessed as animal death at 4 times minimum curative dose; format: organism-based; conditions: in vivo
Plasmodium gallinaceum [7] = assay: Antimalarial activity against Plasmodium gallinaceum infected in chicks assessed as increase in host survival time at 100 to 160 mg/kg; format: functional; conditions: dose mg/kg 100-160
In short: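 Chicks infected with Plasmodium gallinaceum, in limited testing at doses of 100-160 mg/kg. Activity is expressed as T/C in days of survival at the respective dose levels.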

Plasmodium berghei [8] = assay: Antimalarial activity against Plasmodium berghei KBG13 infected in mouse assessed as disease cures at 640 mg/kg; format: functional, organism-based; parameters: dose 640 mg/kg; in short: as §2
Plasmodium gallinaceum [9] = assay: Antimalarial activity against Plasmodium gallinaceum infected in chicks assessed as increase in host survival at 120 mg/kg; format: functional, organism-based; parameters: dose 120 mg/kg
In short: (§3)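 P. gallinaceum in chicks given doses of 100–160 mg/kg. Activity is expressed as T/C, the increase in survival time in days.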

Mus musculus [10] = species: Mus musculus; assay: Toxicity in mouse infected with Plasmodium berghei KBG13 assessed as animal death at 2 times minimum curative dose; format: organism-based; conditions: in vivo
Plasmodium gallinaceum [11] = assay: Antimalarial activity against Plasmodium gallinaceum infected in chicks assessed as increase in host survival; format: functional, organism-based; in short: as §3

SMILES: C/C(=N\N(C)C)c1nc(N)nc(N)c1-c1ccc(Cl)cc1
- MST (Plasmodium berghei [1]): 3.8 days
- minimal effective dose (Plasmodium berghei [2]): 40 mg/kg
- MCD (Plasmodium berghei [3]): 320 mg/kg
- Activity (Mus musculus [4]): Toxic

SMILES: C/C(=N/N)c1nc(N)nc(N)c1-c1ccc(Cl)cc1
- MST (Plasmodium berghei [1]): 8.4 days
- MST (Plasmodium berghei [5]): 14.8 days
- minimal effective dose (Plasmodium berghei [2]): 160 mg/kg

SMILES: CC(=O)c1nc(N)nc(N)c1-c1ccc(Cl)cc1
- MST (Plasmodium berghei [1]): 5.9 days
- minimal effective dose (Plasmodium berghei [2]): 80 mg/kg
- MCD (Plasmodium berghei [3]): 320 mg/kg
- Activity (Mus musculus [4]): Toxic

SMILES: CCOC(C)(OCC)c1nc(N)nc(N)c1-c1ccc(Cl)cc1
- MST (Plasmodium berghei [1]): 3.5 days
- Activity (Mus musculus [6]): Non-toxic
- MST (Plasmodium gallinaceum [7]): 5.4 days
- minimal effective dose (Plasmodium berghei [2]): 20 mg/kg
- MCD (Plasmodium berghei [3]): 160 mg/kg
- Activity (Plasmodium berghei [8]): Active

SMILES: CC(=O)NC(C)c1nc(N)nc(N)c1-c1ccc(Cl)cc1 (racemic)
- Activity (Plasmodium berghei [1]): inactive
- Activity (Plasmodium berghei [2]): inactive
- Activity (Plasmodium berghei [3]): inactive
- Activity (Plasmodium berghei [8]): inactive

SMILES: CC(O)c1nc(N)nc(N)c1-c1ccc(Cl)cc1 (racemic)
- MST (Plasmodium berghei [1]): 4.7 days
- MST (Plasmodium gallinaceum [7]): 5.4 days
- minimal effective dose (Plasmodium berghei [2]): 80 mg/kg
- Activity (Plasmodium berghei [8]): Active

SMILES: C/C(c1nc(N)nc(N)c1-c1ccc(Cl)cc1)=[N+](\C)[O-]
- MST (Plasmodium berghei [1]): 3.1 days
- minimal effective dose (Plasmodium berghei [2]): 160 mg/kg
- MCD (Plasmodium berghei [3]): 640 mg/kg
- Activity (Plasmodium gallinaceum [9]): inactive

SMILES: CC(N)c1nc(N)nc(N)c1-c1ccc(Cl)cc1 (configuration not stated)
- Activity (Plasmodium berghei [1]): inactive
- Activity (Plasmodium berghei [2]): inactive
- Activity (Plasmodium berghei [3]): inactive
- Activity (Plasmodium berghei [8]): inactive

SMILES: CCc1nc(N)nc(N)c1-c1ccc(Cl)cc1 [PYRIMETHAMINE]
- MCD (Plasmodium berghei [3]): 40 mg/kg
- Activity (Mus musculus [10]): Toxic

SMILES: C/C(=N/O)c1nc(N)nc(N)c1-c1ccc(Cl)cc1
- MST (Plasmodium berghei [1]): 3.4 days
- MST (Plasmodium berghei [5]): 5.4 days
- minimal effective dose (Plasmodium berghei [2]): 160 mg/kg

SMILES: C/C(=N\NC(=N)N)c1nc(N)nc(N)c1-c1ccc(Cl)cc1
- Activity (Plasmodium berghei [1]): inactive
- Activity (Plasmodium berghei [2]): inactive
- Activity (Plasmodium berghei [3]): inactive
- Activity (Plasmodium berghei [8]): inactive

SMILES: CN/N=C(\C)c1nc(N)nc(N)c1-c1ccc(Cl)cc1
- Activity (Plasmodium berghei [1]): inactive
- Activity (Plasmodium berghei [2]): inactive
- Activity (Plasmodium berghei [3]): inactive
- Activity (Mus musculus [4]): Toxic

SMILES: COC(C)(OC)c1nc(N)nc(N)c1-c1ccc(Cl)cc1
- MST (Plasmodium berghei [1]): 4.5 days
- MST (Plasmodium gallinaceum [7]): 5.4 days
- minimal effective dose (Plasmodium berghei [2]): 40 mg/kg
- MCD (Plasmodium berghei [3]): 320 mg/kg
- Activity (Plasmodium berghei [8]): Active

SMILES: CCN(CC)CCCC(C)NC(C)c1nc(N)nc(N)c1-c1ccc(Cl)cc1 (configuration not stated)
- Activity (Plasmodium gallinaceum [11]): inactive
